# Reference: ChEMBL document CHEMBL1817631, “Synthesis and characterization of tritylthioethanamine derivatives with potent KSP inhibitory activity” (Bioorg Med Chem, 2011)
# The source made the active and inactive calls. The rule behind the calls is not given here.
# Key:
# [1] = target: Kinesin-like protein KIF11 (Homo sapiens, UniProt P52732); assay: Inhibition of human recombinant microtubule-activated KSP motor domain ATPase activity after 10 mins by end-point assay
# [2] = system: HeLa; assay: Inhibition of bipolar spindle formation in human HeLa cells at 1 uM; assay type: functional, cell-based
# Outline: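 HeLa cells were grown in MEM with Earle's BSS, 10% FBS, sodium bicarbonate and pyruvate at 37°C in 5% CO2. They were exposed to compound in DMSO for 4 h, with 0.1% DMSO as carrier control. Cells were fixed in −20°C methanol and immunostained for tubulin, with DNA counterstained. Bipolar spindle formation was scored in 100 mitotic cells per condition.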
# [3] = system: HeLa; assay: Effect on interphase microtubule organization in human HeLa cells at 1 uM; assay type: functional, cell-based
# Outline: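 HeLa cells were grown in MEM/Earle's BSS with 10% FBS at 37 °C and 5% CO2, then treated 4 h with 1 μM compound or 0.1% DMSO carrier. Cells were fixed in 100% MeOH at −20 °C and blocked in PBS-5% BSA. They were stained overnight at 4 °C with mouse anti-tubulin and for DNA, then imaged by epifluorescence with structured illumination.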
# [4] = target: T1, Kinesin-like protein Klp61F (Drosophila melanogaster) (UniProt P46863); assay: Inhibition of Drosophila melanogaster Klp61F in S2 cells at 100 uM up to 7 hrs by immunofluorescence analysis; assay type: cell-based
# T1 sequence (whole entry): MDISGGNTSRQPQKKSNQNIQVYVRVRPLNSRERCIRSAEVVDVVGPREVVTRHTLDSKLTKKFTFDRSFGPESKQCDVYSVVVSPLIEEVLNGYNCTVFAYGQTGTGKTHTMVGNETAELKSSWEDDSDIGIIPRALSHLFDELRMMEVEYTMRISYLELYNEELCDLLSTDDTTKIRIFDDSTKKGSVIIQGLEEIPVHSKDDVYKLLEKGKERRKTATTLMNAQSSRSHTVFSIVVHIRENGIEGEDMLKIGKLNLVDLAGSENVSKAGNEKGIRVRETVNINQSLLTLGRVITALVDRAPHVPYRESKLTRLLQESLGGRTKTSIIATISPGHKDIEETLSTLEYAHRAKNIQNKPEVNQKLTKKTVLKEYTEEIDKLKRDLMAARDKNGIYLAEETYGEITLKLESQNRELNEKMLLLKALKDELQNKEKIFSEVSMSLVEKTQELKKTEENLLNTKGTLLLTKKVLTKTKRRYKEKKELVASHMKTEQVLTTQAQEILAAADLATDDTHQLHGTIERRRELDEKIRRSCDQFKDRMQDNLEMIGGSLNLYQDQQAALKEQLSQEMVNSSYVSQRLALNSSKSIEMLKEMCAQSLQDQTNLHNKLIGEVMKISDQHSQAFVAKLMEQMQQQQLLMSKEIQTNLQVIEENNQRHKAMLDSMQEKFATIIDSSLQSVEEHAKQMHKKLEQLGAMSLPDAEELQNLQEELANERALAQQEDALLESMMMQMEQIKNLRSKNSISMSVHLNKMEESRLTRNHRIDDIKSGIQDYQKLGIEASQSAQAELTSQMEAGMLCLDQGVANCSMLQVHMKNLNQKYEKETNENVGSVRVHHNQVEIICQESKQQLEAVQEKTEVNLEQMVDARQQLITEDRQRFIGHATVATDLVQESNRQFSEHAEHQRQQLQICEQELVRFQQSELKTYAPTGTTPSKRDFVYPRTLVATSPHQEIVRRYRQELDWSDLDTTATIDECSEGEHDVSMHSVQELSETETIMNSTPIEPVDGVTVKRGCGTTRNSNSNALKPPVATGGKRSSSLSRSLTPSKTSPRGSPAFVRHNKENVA
# Outline: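 Drosophila S2 cells were exposed to compound over a three-log concentration range up to 100 μM, with treatments extending up to 7 h. Bipolar spindle formation was scored by immunofluorescence.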
# [5] = system: CCRF-CEM; assay: Growth inhibition of human CCRF-CEM cells; assay type: functional
# [6] = system: K562; assay: Growth inhibition of human K562 cells; assay type: functional
# [7] = system: MOLT-4; assay: Growth inhibition of human MOLT4 cells; assay type: functional
# [8] = Growth inhibition of human […] cells; assay type: functional
# [9] = system: SR; assay: Growth inhibition of human SR cells; assay type: functional
# [10] = system: A549; assay: Growth inhibition of human A549 cells; assay type: functional
# [11] = system: EKVX; assay: Growth inhibition of human EKVX cells; assay type: functional
# [12] = system: HOP-62; assay: Growth inhibition of human HOP62 cells; assay type: functional
# [13] = system: NCI-H226; assay: Growth inhibition of human NCI-H226 cells; assay type: functional
# [14] = system: NCI-H23; assay: Growth inhibition of human NCI-H23 cells; assay type: functional
# [15] = system: NCI-H322M; assay: Growth inhibition of human NCI-H322M cells; assay type: functional
# [16] = system: NCI-H522; assay: Growth inhibition of human NCI-H522 cells; assay type: functional
# [17] = system: COLO 205; assay: Growth inhibition of human COLO205 cells; assay type: functional
# [18] = system: HCC 2998; assay: Growth inhibition of human HCC2998 cells; assay type: functional
# [19] = system: HCT-116; assay: Growth inhibition of human HCT116 cells; assay type: functional
# [20] = system: HCT-15; assay: Growth inhibition of human HCT15 cells; assay type: functional
# [21] = system: HT-29; assay: Growth inhibition of human HT-29 cells; assay type: functional
# [22] = system: SW-620; assay: Growth inhibition of human SW620 cells; assay type: functional
# [23] = system: SF-268; assay: Growth inhibition of human SF268 cells; assay type: functional
# [24] = system: SF-295; assay: Growth inhibition of human SF295 cells; assay type: functional
# [25] = system: SF-539; assay: Growth inhibition of human SF539 cells; assay type: functional
# [26] = system: SNB-19; assay: Growth inhibition of human SNB19 cells; assay type: functional
# [27] = system: SNB-75; assay: Growth inhibition of human SNB75 cells; assay type: functional
# [28] = system: U-251; assay: Growth inhibition of human U251 cells; assay type: functional
# [29] = system: LOX IMVI; assay: Growth inhibition of human LOXIMVI cells; assay type: functional
# [30] = system: Malme-3M; assay: Growth inhibition of human MALME-3M cells; assay type: functional
# [31] = system: M14; assay: Growth inhibition of human M14 cells; assay type: functional
# [32] = system: SK-MEL-2; assay: Growth inhibition of human SK-MEL-2 cells; assay type: functional
# [33] = system: SK-MEL-28; assay: Growth inhibition of human SK-MEL-28 cells; assay type: functional
# [34] = system: SK-MEL-5; assay: Growth inhibition of human SK-MEL-5 cells; assay type: functional
# [35] = system: UACC-257; assay: Growth inhibition of human UACC257 cells; assay type: functional
# [36] = system: UACC-62; assay: Growth inhibition of human UACC62 cells; assay type: functional
# [37] = system: IGROV-1; assay: Growth inhibition of human IGROV1 cells; assay type: functional
# [38] = system: OVCAR-3; assay: Growth inhibition of human OVCAR3 cells; assay type: functional
# [39] = system: OVCAR-4; assay: Growth inhibition of human OVCAR4 cells; assay type: functional
# [40] = system: OVCAR-5; assay: Growth inhibition of human OVCAR5 cells; assay type: functional
# [41] = system: OVCAR-8; assay: Growth inhibition of human OVCAR8 cells; assay type: functional
# [42] = system: SK-OV-3; assay: Growth inhibition of human SKOV3 cells; assay type: functional
# [43] = system: 786-0; assay: Growth inhibition of human 786-0 cells; assay type: functional
# [44] = system: ACHN; assay: Growth inhibition of human ACHN cells; assay type: functional
# [45] = system: CAKI-1; assay: Growth inhibition of human Caki1 cells; assay type: functional
# [46] = system: SN12C; assay: Growth inhibition of human SN12C cells; assay type: functional
# [47] = system: TK-10; assay: Growth inhibition of human TK10 cells; assay type: functional
# [48] = system: UO-31; assay: Growth inhibition of human UO31 cells; assay type: functional
# [49] = system: SK-OV-3; assay: Ratio of GI50 for human M14 cells to GI50 for human SK-OV-3 cells; assay type: functional
# [50] = system: HeLa; assay: Induction of KSP depletion in human HeLa cells after 4 hrs by immunofluorescence analysis; assay type: functional, cell-based
# Outline: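 HeLa cells were treated 4 h across a concentration series of compound in DMSO, then fixed in 100% MeOH at −20 °C. They were probed overnight at 4 °C with mouse anti-KSP and rabbit anti-EB1 to mark microtubules, with Alexa Fluor secondaries and DNA counterstain. KSP (green channel) images were taken at equivalent exposure times.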
# [51] = Inhibition of bipolar spindle formation in Strongylocentrotus purpuratus eggs; assay type: functional, Egg
# Outline: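 S. purpuratus eggs (gametes released with 0.5M KCl) were fertilized in artificial seawater with 2 mM 3-amino triazole and stripped of envelopes 20 min post-fertilization. They were then cultured with 0.1% DMSO or inhibitor at 100 nM–100 μM, fixed at first mitosis and stained for microtubules and DNA. 100 cells per condition were scored for bipolar spindles to derive EC50.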
# Sequence of Kinesin-like protein KIF11 (P52732 whole entry, the tested form may be a part): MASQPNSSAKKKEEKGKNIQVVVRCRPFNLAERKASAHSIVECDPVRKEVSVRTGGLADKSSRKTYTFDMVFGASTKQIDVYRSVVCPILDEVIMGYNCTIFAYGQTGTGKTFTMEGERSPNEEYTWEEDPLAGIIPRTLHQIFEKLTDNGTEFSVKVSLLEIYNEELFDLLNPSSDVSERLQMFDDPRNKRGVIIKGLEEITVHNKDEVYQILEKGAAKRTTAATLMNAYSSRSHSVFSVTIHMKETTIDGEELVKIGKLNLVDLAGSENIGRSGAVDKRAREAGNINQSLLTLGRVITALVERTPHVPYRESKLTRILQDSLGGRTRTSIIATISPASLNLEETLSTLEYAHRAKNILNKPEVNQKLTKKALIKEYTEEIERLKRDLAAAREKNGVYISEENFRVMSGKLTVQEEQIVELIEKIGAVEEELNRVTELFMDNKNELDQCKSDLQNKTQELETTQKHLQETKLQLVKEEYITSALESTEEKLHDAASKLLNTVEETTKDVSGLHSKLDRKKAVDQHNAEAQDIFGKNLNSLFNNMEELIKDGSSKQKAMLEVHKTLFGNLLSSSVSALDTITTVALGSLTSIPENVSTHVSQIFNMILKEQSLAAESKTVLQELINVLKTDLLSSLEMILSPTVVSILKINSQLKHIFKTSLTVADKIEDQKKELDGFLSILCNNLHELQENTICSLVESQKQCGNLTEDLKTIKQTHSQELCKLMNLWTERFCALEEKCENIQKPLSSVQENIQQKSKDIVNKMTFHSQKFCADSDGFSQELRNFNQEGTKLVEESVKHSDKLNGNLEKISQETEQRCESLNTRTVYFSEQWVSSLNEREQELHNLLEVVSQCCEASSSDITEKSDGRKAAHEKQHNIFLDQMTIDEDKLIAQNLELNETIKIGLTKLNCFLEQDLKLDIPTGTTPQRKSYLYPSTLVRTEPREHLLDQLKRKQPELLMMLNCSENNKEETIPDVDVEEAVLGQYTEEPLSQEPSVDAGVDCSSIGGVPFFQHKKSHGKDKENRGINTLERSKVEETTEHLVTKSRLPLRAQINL
smiles,measurement,setting,value
COc1ccc(C(SCCN)(c2ccccc2)c2ccccc2)cc1,IC50,[1],136 nM
same,inhibition,[2],Active
same,Activity,[3],inactive
same,inhibition,[4],inactive
same,GI50,[5],160 nM
same,GI50,[6],40 nM
same,GI50,[7],500 nM
same,GI50,[8],310 nM
same,GI50,[9],130 nM
same,GI50,[10],100 nM
same,GI50,[11],390 nM
same,GI50,[12],660 nM
same,GI50,[13],1740 nM
same,GI50,[14],510 nM
same,GI50,[15],60 nM
same,GI50,[16],40 nM
same,GI50,[17],210 nM
same,GI50,[18],240 nM
same,GI50,[19],40 nM
same,GI50,[20],50 nM
same,GI50,[21],350 nM
same,GI50,[22],70 nM
same,GI50,[23],150 nM
same,GI50,[24],180 nM
same,GI50,[25],250 nM
same,GI50,[26],340 nM
same,GI50,[27],600 nM
same,GI50,[28],50 nM
same,GI50,[29],500 nM
same,GI50,[30],220 nM
same,GI50,[31],30 nM
same,GI50,[32],60 nM
same,GI50,[33],640 nM
same,GI50,[34],50 nM
same,GI50,[35],700 nM
same,GI50,[36],400 nM
same,GI50,[37],150 nM
same,GI50,[38],150 nM
same,GI50,[39],1400 nM
same,GI50,[40],570 nM
same,GI50,[41],120 nM
same,GI50,[42],80 nM
same,GI50,[43],400 nM
same,GI50,[44],690 nM
same,GI50,[45],190 nM
same,GI50,[46],130 nM
same,GI50,[47],1560 nM
same,GI50,[48],500 nM
same,RatioGI50,[49],1250
N[C@@H](CSC(c1ccccc1)(c1ccccc1)c1ccccc1)C(=O)O [S-TRITYL-L-CYSTEINE],Activity,[50],Dose-dependent effect
same,inhibition,[4],inactive
same,EC50,[51],≥ 100000 nM
same,GI50,[13],100000 nM
same,GI50,[40],100000 nM
same,GI50,[42],100000 nM
same,GI50,[48],100000 nM
COc1ccc(C(SC[C@@H](N)CO)(c2ccccc2)c2ccccc2)cc1,inhibition,[4],inactive
